From ChEMBL document CHEMBL1153124, “5-Lipoxygenase-activating protein inhibitors. Part 2: 3-{5-((S)-1-Acetyl-2,3-dihydro-1H-indol-2-ylmethoxy)-3-tert-butylsulfanyl-1-[4-(5-methoxy-pyrimidin-2-yl)-benzyl]-1H-indol-2-yl}-2,2-dimethyl-propionic acid (AM679)--a potent FLAP inhibitor” (Bioorg Med Chem Lett, 2010)
≈ marks a conversion by molar mass, not a printed value.

Tests used:
Cytochrome P450 2C9 = Cytochrome P450 2C9 (Homo sapiens, UniProt P11712); experiment: Inhibition of CYP2C9; assay type: ADME
[1] = Bioavailability in rat at 10 mg/kg; assay type: ADME, organism-based; details: in vivo
Summary of the method: (§1)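 Rat, oral dosing at 10 mg/kg given as the sodium carboxylate salt. Read-outs: F, clearance, Cmax, AUC and half-life.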

[2] = AUC in rat at 10 mg/kg, po; assay type: ADME, organism-based; parameters: dose 10 mg/kg, route oral; details: plasma; summary of the method: as §1
CYP3A4 = CYP3A4 (Homo sapiens, UniProt P08684); experiment: Inhibition of CYP3A4 at 10 uM; assay type: ADME
[3] = Clearance in rat at 10 mg/kg, po; assay type: ADME, organism-based; parameters: dose 10 mg/kg, route oral; details: in vivo; summary of the method: as §1
Blood [4] = experiment: Inhibition of LTB4 production in calcium ionophore treated A23187 human whole blood after 15 mins; assay type: functional, tissue-based; details: 0.25 h
[5] = biological target: T1, Arachidonate 5-lipoxygenase-activating protein (Homo sapiens, UniProt P20292); experiment: Binding affinity to FLAP in human PMN derived membrane; assay type: cell membranes
T1 sequence (P20292 whole entry): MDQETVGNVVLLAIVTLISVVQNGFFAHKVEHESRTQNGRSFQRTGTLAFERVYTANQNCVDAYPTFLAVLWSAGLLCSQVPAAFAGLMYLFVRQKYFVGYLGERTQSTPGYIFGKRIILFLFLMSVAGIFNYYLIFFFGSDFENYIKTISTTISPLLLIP
Summary of the method: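 FLAP binding measured in membranes derived from human polymorphonuclear leukocytes (PMN). IC50 values are the average of n ≥ 3.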

[6] = Inhibition of LTB4 production in calcium ionophore A23187 treated human leukocytes; assay type: functional, cell-based; details: Leukocyte
Summary of the method: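 Human leukocytes challenged with calcium ionophore; LTB4 produced by the cells was measured. IC50 is the average of n ≥ 3.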

CYP2C9 = CYP2C9 (Homo sapiens, UniProt P11712); experiment: Inhibition of CYP2C9 at 10 uM; assay type: ADME
Rattus norvegicus [7] = experiment: Reduction of CysLT production in lung lavage fluid of calcium ionophore A23187 treated rat bronchoalveolar lavage model at 3 mg/kg, po administered 16 hrs prior to calcium ionophore A23187 challenge; assay type: functional; parameters: scale not given: the % may be the effect or the level left
Summary of the method: (§2)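 Rat BAL model. 3 mg/kg given orally 16 h before ionophore challenge. LTB4 and CysLT inhibition measured in lavage fluid; average plasma levels measured at that time point.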

[8] = Plasma concentration in calcium ionophore A23187 treated rat bronchoalveolar lavage model at 3 mg/kg, po administered 16 hrs prior to calcium ionophore A23187 challenge; assay type: ADME, organism-based; parameters: dose 3 mg/kg, route oral; summary of the method: as §2
[9] = Half life in rat at 10 mg/kg, po; assay type: ADME, organism-based; parameters: dose 10 mg/kg, route oral; details: in vivo; summary of the method: as §1
Rattus norvegicus [10] = experiment: Reduction of CysLT production in lung lavage fluid of calcium ionophore A23187 treated rat bronchoalveolar lavage model at 10 mg/kg, po administered 4 hrs prior to calcium ionophore A23187 challenge; assay type: functional; parameters: scale not given: the % may be the effect or the level left
Summary of the method: (§3)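 Rat bronchoalveolar lavage model. Oral dose of 10 mg/kg as the sodium carboxylate salt, given 4 h before ionophore challenge. LTB4 and CysLT measured in lung lavage fluid; average plasma levels taken 3 h post dose.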

Cytochrome P450 2D6 = Cytochrome P450 2D6 (Homo sapiens, UniProt P10635); experiment: Inhibition of CYP2D6; assay type: ADME
[11] = Solubility in water; assay type: physicochemical
Cytochrome P450 3A4 = Cytochrome P450 3A4 (Homo sapiens, UniProt P08684); experiment: Induction of CYP3A4 activity; assay type: ADME
Summary of the method: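 CYP3A4 induction assay measuring a compound's ability to raise CYP enzyme activity.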

Blood [12] = experiment: Reduction of LTB4 production in rat blood after 3 hrs; assay type: functional, tissue-based
Rattus norvegicus [13] = experiment: Reduction of LTB4 production in lung lavage fluid of calcium ionophore A23187 treated rat bronchoalveolar lavage model at 3 mg/kg, po administered 16 hrs prior to calcium ionophore A23187 challenge; assay type: functional; parameters: scale not given: the % may be the effect or the level left; summary of the method: as §2
Blood [14] = experiment: Inhibition of LTB4 production in calcium ionophore treated A23187 human whole blood after 5 hrs; assay type: functional, tissue-based
Summary of the method: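 Human whole blood incubated with compound for an extended 5 h before ionophore challenge; LTB4 production measured. IC50 from n = 6, each n the average of two donors.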

Rattus norvegicus [15] = experiment: Reduction of LTB4 production in lung lavage fluid of po dosed calcium ionophore A23187 treated rat bronchoalveolar lavage model administered 4 hrs prior to calcium ionophore A23187 challenge; assay type: functional
Summary of the method: (§4)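 Rat BAL model. Oral dose-response study with dosing 4 h before ionophore challenge; ED50 for LTB4 and CysLT in lavage fluid.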

[16] = Solubility in 0.9% saline; assay type: physicochemical
Rattus norvegicus [17] = experiment: Reduction of CysLT production in lung lavage fluid of po dosed calcium ionophore A23187 treated rat bronchoalveolar lavage model administered 4 hrs prior to calcium ionophore A23187 challenge; assay type: functional; summary of the method: as §4
[18] = Plasma concentration in calcium ionophore A23187 treated rat bronchoalveolar lavage model at 10 mg/kg, po administered 4 hrs prior to calcium ionophore A23187 challenge measured 3 hrs after post dose; assay type: ADME, organism-based; parameters: dose 10 mg/kg, route oral; summary of the method: as §3
Blood [19] = experiment: Reduction of LTB4 production in rat blood after 4 hrs; assay type: functional, tissue-based
Summary of the method: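 Rat blood incubated with compound for 4 h, then ionophore challenge; inhibition of LTB4 production measured; IC50.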

Rattus norvegicus [20] = experiment: Reduction of LTB4 production in lung lavage fluid of calcium ionophore A23187 treated rat bronchoalveolar lavage model at 10 mg/kg, po administered 4 hrs prior to calcium ionophore A23187 challenge; assay type: functional; parameters: scale not given: the % may be the effect or the level left; summary of the method: as §3
[21] = Cmax in rat at 10 mg/kg, po; assay type: ADME, organism-based; parameters: dose 10 mg/kg, route oral; details: in vivo; summary of the method: as §1

Chain of CYP2C9 (P11712 whole entry): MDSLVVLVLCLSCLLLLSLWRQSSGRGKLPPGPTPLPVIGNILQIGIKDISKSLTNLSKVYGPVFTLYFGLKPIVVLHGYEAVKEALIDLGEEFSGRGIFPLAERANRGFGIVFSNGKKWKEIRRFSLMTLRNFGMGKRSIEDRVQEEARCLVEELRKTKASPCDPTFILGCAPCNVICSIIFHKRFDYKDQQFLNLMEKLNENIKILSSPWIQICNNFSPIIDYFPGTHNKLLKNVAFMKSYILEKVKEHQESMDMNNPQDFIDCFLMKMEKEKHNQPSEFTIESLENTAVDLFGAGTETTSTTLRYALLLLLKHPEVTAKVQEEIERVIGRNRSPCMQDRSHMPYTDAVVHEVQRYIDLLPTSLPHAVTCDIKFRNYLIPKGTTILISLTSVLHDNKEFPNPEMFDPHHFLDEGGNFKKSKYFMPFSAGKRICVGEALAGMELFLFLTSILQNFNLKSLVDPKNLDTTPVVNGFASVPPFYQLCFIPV
Chain of CYP3A4 (P08684 whole entry): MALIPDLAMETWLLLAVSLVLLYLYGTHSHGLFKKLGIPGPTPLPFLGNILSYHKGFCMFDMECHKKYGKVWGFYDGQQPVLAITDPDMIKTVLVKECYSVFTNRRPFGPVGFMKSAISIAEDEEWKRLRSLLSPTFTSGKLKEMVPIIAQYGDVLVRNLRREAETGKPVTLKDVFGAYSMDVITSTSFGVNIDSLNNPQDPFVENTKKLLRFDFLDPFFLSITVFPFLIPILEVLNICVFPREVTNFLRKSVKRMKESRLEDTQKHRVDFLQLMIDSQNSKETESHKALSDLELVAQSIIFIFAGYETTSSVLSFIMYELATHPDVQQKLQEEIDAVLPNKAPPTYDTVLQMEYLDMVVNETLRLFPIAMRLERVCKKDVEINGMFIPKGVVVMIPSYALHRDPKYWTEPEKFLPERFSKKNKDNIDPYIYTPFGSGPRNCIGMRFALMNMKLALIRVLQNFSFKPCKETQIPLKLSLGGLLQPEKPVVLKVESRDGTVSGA
Chain of Cytochrome P450 2C9 (P11712 whole entry): as the sequence (P11712 whole entry) above
Chain of Cytochrome P450 3A4 (P08684 whole entry): as the sequence (P08684 whole entry) above
Chain of Cytochrome P450 2D6 (P10635 whole entry): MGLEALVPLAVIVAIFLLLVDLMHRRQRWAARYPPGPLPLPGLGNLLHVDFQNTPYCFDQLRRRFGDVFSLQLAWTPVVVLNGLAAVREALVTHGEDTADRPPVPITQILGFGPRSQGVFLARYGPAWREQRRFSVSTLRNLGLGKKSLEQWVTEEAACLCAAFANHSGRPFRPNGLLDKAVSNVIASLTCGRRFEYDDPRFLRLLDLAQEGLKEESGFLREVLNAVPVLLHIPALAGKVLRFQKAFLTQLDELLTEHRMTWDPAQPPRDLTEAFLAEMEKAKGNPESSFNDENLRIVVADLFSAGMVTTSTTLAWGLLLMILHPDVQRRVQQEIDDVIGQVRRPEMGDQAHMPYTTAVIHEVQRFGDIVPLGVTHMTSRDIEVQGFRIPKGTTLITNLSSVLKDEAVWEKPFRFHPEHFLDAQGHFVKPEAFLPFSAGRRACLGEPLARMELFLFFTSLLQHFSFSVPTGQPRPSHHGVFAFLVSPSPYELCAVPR

Row | Compound | IC50 (Blood [4]) [µM] | IC50 [5] [µM] | IC50 [6] [µM] | further results
1 | CC(C)(C)Sc1c(CC(C)(C)C(=O)O)n(Cc2ccc(Cl)cc2)c2ccc(OCc3ccc4ccccc4n3)cc12 [QUIFLAPON] | – | – | – | IC50 (Cytochrome P450 2C9): 0.5 µM
2 | CC(=O)N1CCC[C@H]1COc1ccc2c(c1)c(SC(C)(C)C)c(CC(C)(C)C(=O)O)n2Cc1ccc(Cl)cc1 | 0.403 | 0.006 | 0.016 | bioavailability [1]: 10%; AUC [2]: 1200 ng·h/mL; inhibition at 10 µM (CYP3A4): 64%; CL/F [3]: 20 mL/min/kg; inhibition at 10 µM (CYP2C9): 93%
3 | CC(=O)N[C@H](COc1ccc2c(c1)c(SC(C)(C)C)c(CC(C)(C)C(=O)O)n2Cc1ccc(Cl)cc1)c1ccccc1 | 23.1 | 0.581 | 0.072 | –
4 | CC(=O)N1c2ccccc2C[C@H]1COc1ccc2c(c1)c(Cc1ccccc1)c(CC(C)(C)C(=O)O)n2Cc1ccc(Cl)cc1 | 0.428 | 0.0152 | 0.0015 | inhibition at 10 µM (CYP3A4): > 80%; inhibition at 10 µM (CYP2C9): > 80%
5 | CC(C)(C)Sc1c(CC(C)(C)C(=O)O)n(Cc2ccc(Cl)cc2)c2ccc(OC[C@@H]3CCCN3C(=O)C3CC3)cc12 | 0.885 | 0.05 | 0.008 | –
6 | CC(C)(C)OC(=O)N1CCC[C@H]1COc1ccc2c(c1)c(SC(C)(C)C)c(CC(C)(C)C(=O)O)n2Cc1ccc(Cl)cc1 | 17.2 | 1.11 | 0.029 | –
7 | CC(=O)N1c2ccccc2C[C@H]1COc1ccc2c(c1)c(C(=O)C(C)(C)C)c(CC(C)(C)C(=O)[O-])n2Cc1ccc(Cl)cc1.[Na+] | – | – | – | bioavailability [1]: 7%; Cmax [21]: 270 nM
8 | CC(C)(C)Sc1c(CC(C)(C)C(=O)O)n(Cc2ccc(Cl)cc2)c2ccc(OC[C@@H]3CCCN3C(=O)c3ccccc3)cc12 | 22.3 | 1.34 | 0.11 | –
9 | CC(=O)N1c2ccccc2C[C@H]1COc1ccc2c(c1)c(C(=O)C(C)C)c(CC(C)(C)C(=O)O)n2Cc1ccc(Cl)cc1 | 4.9 | 0.0206 | 0.0206 | –
10 | CC(=O)N1c2ccccc2C[C@H]1COc1ccc2c(c1)c(C(=O)C(C)(C)C)c(CC(C)(C)C(=O)O)n2Cc1ccc(Cl)cc1 | 0.521 | 0.019 | 0.0013 | –
11 | CC(C)(C)Sc1c(CC(C)(C)C(=O)O)n(Cc2ccc(Cl)cc2)c2ccc(OC[C@@H]3Cc4ccccc4N3)cc12 | 1.43 | 0.085 | 0.0041 | –
12 | CC(=O)N1c2ccccc2C[C@H]1COc1ccc2c(c1)c(CC(C)C)c(CC(C)(C)C(=O)O)n2Cc1ccc(Cl)cc1 | 0.2 | 0.035 | 0.0005 | inhibition at 10 µM (CYP3A4): > 80%; inhibition at 10 µM (CYP2C9): > 80%

The next lines start with results.

Row | IC50 (Blood [4]) [µM] | IC50 [5] [µM] | IC50 [6] [µM] | Compound | further results
13 | 0.154 | 0.0022 | 0.0006 | COc1cnc(-c2ccc(Cn3c(CC(C)(C)C(=O)O)c(SC(C)(C)C)c4cc(OC[C@@H]5Cc6ccccc6N5C(C)=O)ccc43)cc2)nc1 | Activity (Rattus norvegicus [7]): 45%; concentration at 16 h [8]: 4 nM; bioavailability [1]: 29%; half-life [9]: 6.8 h; Activity (Rattus norvegicus [10]): 87%; INH (Cytochrome P450 2D6): > 30 µM; solubility [11]: 10000 µg/mL (≈ 14.4 mM); Activity (Cytochrome P450 3A4): Not Active; IC50 (Blood [12]): 0.125 µM; CL/F [3]: 11 mL/min/kg; IC50 (Cytochrome P450 2C9): 3.7 µM; Activity (Rattus norvegicus [13]): 77%; IC50 (Blood [14]): 0.053 µM; ED50 (Rattus norvegicus [15]): 0.8 mg/kg; solubility [16]: 30 µg/mL (≈ 0.0433 mM); ED50 (Rattus norvegicus [17]): 1.4 mg/kg; concentration at 3 h [18]: 605 nM; IC50 (Blood [19]): 0.009 µM; Activity (Rattus norvegicus [20]): 98%; Cmax [21]: 1600 nM
14 | 0.405 | 0.0047 | 0.0042 | CC(=O)N1c2ccccc2C[C@H]1COc1ccc2c(c1)c(CCC(C)(C)C)c(CC(C)(C)C(=O)O)n2Cc1ccc(Cl)cc1 | inhibition at 10 µM (CYP3A4): > 80%; inhibition at 10 µM (CYP2C9): > 80%
15 | 0.169 | 0.0014 | 0.0005 | CC(=O)N1c2ccccc2C[C@H]1COc1ccc2c(c1)c(SC(C)(C)C)c(CC(C)(C)C(=O)O)n2Cc1ccc(Cl)cc1 | bioavailability [1]: 11%; inhibition at 10 µM (CYP3A4): 80%; CL/F [3]: 25 mL/min/kg; Cmax [21]: 270 nM; inhibition at 10 µM (CYP2C9): 96%
16 | 1.11 | 0.0032 | 0.0126 | COc1ccc(-c2ccc(Cn3c(CC(C)(C)C(=O)O)c(SC(C)(C)C)c4cc(OC[C@@H]5Cc6ccccc6N5C(C)=O)ccc43)cc2)nn1 | –
17 | 0.235 | 0.0017 | 0.0005 | CC(=O)N1c2ccccc2C[C@H]1COc1ccc2c(c1)c(SC(C)(C)C)c(CC(C)(C)C(=O)O)n2Cc1ccc(-c2ccc(F)cn2)cc1 | –
18 | 23.2 | 0.074 | 0.335 | CC(=O)N1c2ccccc2C[C@H]1COc1ccc2c(c1)c([S+]([O-])C(C)(C)C)c(CC(C)(C)C(=O)O)n2Cc1ccc(Cl)cc1 (some centres not stated) | –
